Data: paper PMC11636628 (Journal of receptor and signal transduction research, 2024)

How the values were obtained:
[1] = target: human CB1 (Homo sapiens, UniProt P21554); assay: thallium flux, HEK/GIRK cells; type: cell-based
[2] = target: human CB2 (Homo sapiens, UniProt P34972); assay: thallium flux, HEK/GIRK cells; type: cell-based
Procedure, shortened: (§1)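 HEK/GIRK cells were made to stably express the receptor by ViaFect transfection with a pIRESpuro3 construct and selected with 1 μg/mL puromycin. Cells (15,000/well) were seeded overnight at 37 °C. They were loaded with 1.2 μM Thallos-AM in HBSS/20 mM HEPES pH 7.3 for 1 h at RT. Compound or DMSO was added, then 12 mM Tl2SO4 stimulus buffer with agonist 140 s later. The 145–155 s slope was vehicle-subtracted, normalized to maximal JWH133 signal and fit with a four-parameter logistic. Triplicate, three to five experiments.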

[3] = target: T1, rat CB2 (Rattus norvegicus, UniProt Q9QZN9); assay: thallium flux, HEK/GIRK cells; type: cell-based
T1 sequence (Q9QZN9 1-360): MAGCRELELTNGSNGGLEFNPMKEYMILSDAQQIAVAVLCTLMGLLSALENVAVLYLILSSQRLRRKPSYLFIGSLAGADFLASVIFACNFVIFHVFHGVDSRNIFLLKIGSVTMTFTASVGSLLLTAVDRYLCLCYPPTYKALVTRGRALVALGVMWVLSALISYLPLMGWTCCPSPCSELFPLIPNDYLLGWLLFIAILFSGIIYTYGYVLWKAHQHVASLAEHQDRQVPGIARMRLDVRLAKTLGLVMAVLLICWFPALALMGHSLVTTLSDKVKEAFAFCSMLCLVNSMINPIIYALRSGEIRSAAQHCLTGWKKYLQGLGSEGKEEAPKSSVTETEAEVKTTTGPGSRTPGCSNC
Procedure, shortened: as §1

[4] = target: T2, rat CB1 (Rattus norvegicus, UniProt P20272); assay: thallium flux, HEK/GIRK cells; type: cell-based
[5] = target: T1, rat CB2; assay: [3H]CP55940 competition, HEK/GIRK membranes; type: binding
[6] = target: T2, rat CB1; assay: PI hydrolysis, [3H]inositol phosphate chromatography, HEK/Gqi9 cells; type: cell-based
Procedure, shortened: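 HEK293 cells stably expressing Gqi9 were transfected with a pIRESpuro3 receptor construct and puromycin-selected. They were seeded at 1.5 X 10^5 cells/well and assayed after 48 h. Cells were labelled overnight with 0.4 μCi myo-[3H]inositol in inositol-free DMEM with 5% dialyzed FBS. Agonists were added at 5x in 50 mM LiCl/250 mM HEPES pH 7.25 for 30 min at 37 °C. Reactions were stopped with boiling EDTA pH 8.0, and [3H]inositol phosphates were resolved on Dowex AG1-X8 and scintillation counted.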

[7] = target: T1, rat CB2; assay: thallium flux, HEK/GIRK cells, compound alone; type: cell-based

human CB2, sequence (P34972 whole entry): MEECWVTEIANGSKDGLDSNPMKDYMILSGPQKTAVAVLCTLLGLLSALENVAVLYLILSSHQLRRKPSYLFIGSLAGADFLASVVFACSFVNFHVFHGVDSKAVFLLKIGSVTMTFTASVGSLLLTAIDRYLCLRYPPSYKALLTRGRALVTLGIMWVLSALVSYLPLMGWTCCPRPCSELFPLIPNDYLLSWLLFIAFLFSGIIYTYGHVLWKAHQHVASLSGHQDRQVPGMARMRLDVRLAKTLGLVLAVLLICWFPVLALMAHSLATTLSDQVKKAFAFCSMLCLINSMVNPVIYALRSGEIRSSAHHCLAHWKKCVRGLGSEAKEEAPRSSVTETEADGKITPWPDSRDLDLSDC
T2 sequence (P20272 whole entry): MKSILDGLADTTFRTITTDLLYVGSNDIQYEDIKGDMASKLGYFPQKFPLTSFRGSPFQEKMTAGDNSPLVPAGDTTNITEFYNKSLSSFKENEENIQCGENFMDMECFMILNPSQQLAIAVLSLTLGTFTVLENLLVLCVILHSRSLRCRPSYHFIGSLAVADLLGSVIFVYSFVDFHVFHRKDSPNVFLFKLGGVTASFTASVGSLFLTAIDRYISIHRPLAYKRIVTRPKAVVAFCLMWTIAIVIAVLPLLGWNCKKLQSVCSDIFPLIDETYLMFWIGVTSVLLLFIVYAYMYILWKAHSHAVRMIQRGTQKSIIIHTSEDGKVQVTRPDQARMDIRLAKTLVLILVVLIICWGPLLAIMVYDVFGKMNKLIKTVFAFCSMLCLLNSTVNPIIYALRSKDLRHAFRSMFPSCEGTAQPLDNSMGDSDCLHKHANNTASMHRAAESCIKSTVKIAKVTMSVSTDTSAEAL
human CB1, sequence (P21554 whole entry): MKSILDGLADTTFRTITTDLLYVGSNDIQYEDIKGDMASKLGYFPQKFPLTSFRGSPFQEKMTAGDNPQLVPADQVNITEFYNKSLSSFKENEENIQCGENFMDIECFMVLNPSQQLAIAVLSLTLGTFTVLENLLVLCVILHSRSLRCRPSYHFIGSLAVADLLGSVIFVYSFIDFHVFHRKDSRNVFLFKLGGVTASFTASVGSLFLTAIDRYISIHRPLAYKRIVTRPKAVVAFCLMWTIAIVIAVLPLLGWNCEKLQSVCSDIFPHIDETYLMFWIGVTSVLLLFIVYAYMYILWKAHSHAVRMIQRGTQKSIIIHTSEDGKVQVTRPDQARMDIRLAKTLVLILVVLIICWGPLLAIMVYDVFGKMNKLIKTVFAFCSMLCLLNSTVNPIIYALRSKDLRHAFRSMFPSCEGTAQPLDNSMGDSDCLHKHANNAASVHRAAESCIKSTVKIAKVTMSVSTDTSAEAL

SMILES	EC50 [1] [nM]	EC50 [2] [nM]	EC50 [3] [nM]	other results
CCCC(C)(C)c1ccc2c(c1)OC(C)(C)[C@@H]1CC=C(C)C[C@@H]21 [JWH133]	1230	275	537	
CCCCC/C=C\C/C=C\C/C=C\C/C=C\CCCC(=O)NCCCl [ACEA, N-(2-Chloroethyl)-5Z,8Z,11Z,14Z-eicosatetraenamide]	60.3	1700	251	EC50 [4]: 20 nM
CCCCC/C=C\C/C=C\C/C=C\C/C=C\CCCC(=O)OC(CO)CO [2-AG]		145	49	
COc1ccc(C(=O)c2c(C)n(CCN3CCOCC3)c3cc(I)ccc23)cc1 [AM630]				IC50 [5]: 72.4 nM
Cc1c(Br)cn(Cc2ccc(F)cc2)c(=O)c1NC(=O)C1CCCCCC1 [EC21a]				EC50 [6]: 1700 nM; EC50 [7]: 100 nM
